Assay results reported in ChEMBL document CHEMBL4706580, “4-Amino-1,2,4-triazole-3-thione-derived Schiff bases as metallo-β-lactamase inhibitors” (Eur J Med Chem, 2020).
pIC50, pKd, pKi: −log10 of the molar value. Activity calls are given as the source filed them. The rule behind the calls is not given here.

Assays:
[1] = Inhibition of beta-lactamase IMP-1 (unknown origin) expressed in Escherichia coli BL21(DE3) using imipenem as substrate by measuring substrate hydrolysis at 200 uM by spectrophotometric analysis
How it was run: (§1)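 Purified enzyme (overproduced in E. coli BL21(DE3), pET-9a; ion-exchange and gel filtration), 1-70 nM final. Reporter substrate 150 μM imipenem, read at 300 nm, 30 °C, 50 mM HEPES pH 7.5. Single-point screen at 100 or 200 μM; Ki from v0/vi vs [I] (0.5–1,000 μM final) assuming competitive inhibition, or Dixon plot. Triplicate.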

[2] = Inhibition of beta-lactamase CphA (unknown origin) expressed in Escherichia coli BL21(DE3) using imipenem as substrate by measuring substrate hydrolysis by spectrophotometric analysis
How it was run: (§2)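 Enzyme 0.2–0.8 nM in 15 mM cacodylate pH 6.5, no added zinc, pre-incubated 30 min at 21 °C with inhibitor (100 μM screen). Imipenem substrate added from 10 mM stock; hydrolysis at 300 nm, 30 °C. Residual activity vs three uninhibited samples; Ki (1–100 μM inhibitor) by Hanes linearization, competitive model. Triplicate.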

[3] = Inhibition of beta-lactamase VIM2 (unknown origin) expressed in Escherichia coli BL21(DE3) using imipenem as substrate by measuring substrate hydrolysis by spectrophotometric analysis; how it was run: as §1
[4] = Inhibition of beta-lactamase VIM-2 (unknown origin) expressed in Escherichia coli LZ2310 assessed as potentiation of cefoxitin antibacterial activity by measuring cefoxitin induced diameter of inhibition zone at 40 uM incubated for 18 hrs by disk diffusion method (reference value: 14 mm)
How it was run: (§3)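 Efflux-deficient E. coli LZ2310 (NorE, MdfA, AcrA knocked out) carrying pLB-II with the cloned MBL gene. Mueller-Hinton, CLSI disk diffusion; antibiotic disks (30 µg cefoxitin for VIM-2, 10 µg ampicillin for VIM-4, 30 µg ceftazidime for NDM-1/IMP-1) loaded with inhibitor in DMSO (≤15 µL). Zone diameter after 18 h, 35 ± 1 °C; DMSO and 220 µg EDTA controls. Triplicate.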

[5] = Binding affinity to beta-lactamase VIM-2 expressed in Escherichia coli BL21(DE3) assessed as association constant at 25 degC by isothermal titration calorimetry
How it was run: (§4)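 VIM-2 (19 μM) in 10 mM HEPES-NaOH, 0.15 M NaCl, 50 μM ZnSO4, pH 7.5, DMSO matched to ligand (1-2% final). One 0.5 μl then 19 × 2 μl injections of compound (200-400 μM), 150 s apart, 25 °C. Buffer dilution heats subtracted; nonlinear least-squares fit for n, Ka, ΔH; compound concentration adjusted in fitting so n ≈ 1.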

[6] = Binding affinity to beta-lactamase VIM-2 expressed in Escherichia coli BL21(DE3) assessed as change in entropy at 25 degC by isothermal titration calorimetry; how it was run: as §4
[7] = Inhibition of beta-lactamase L1 (unknown origin) expressed in Escherichia coli BL21(DE3) using nitrocefin as substrate by measuring substrate hydrolysis preincubated for 30 mins by spectrophotometric analysis
How it was run: (§5)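 Enzyme 0.2–0.8 nM in 25 mM HEPES pH 7.5 with 50 μM ZnCl2 final, pre-incubated 30 min at 21 °C with inhibitor (100 μM screen). Nitrocefin 100 μM final, read at 482 nm, 30 °C. Residual activity vs three uninhibited samples; Ki (1–100 μM inhibitor) from Hanes linearization, competitive model. Triplicate.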

[8] = Binding affinity to beta-lactamase VIM-2 expressed in Escherichia coli BL21(DE3) assessed as change in enthalpy at 25 degC by isothermal titration calorimetry; how it was run: as §4
[9] = Binding affinity to beta-lactamase VIM-2 expressed in Escherichia coli BL21(DE3) assessed as dissociation constant at 25 degC by isothermal titration calorimetry; how it was run: as §4
[10] = Inhibition of beta-lactamase VIM4 (unknown origin) expressed in Escherichia coli BL21(DE3) using imipenem as substrate by measuring substrate hydrolysis by spectrophotometric analysis; how it was run: as §1
[11] = Inhibition of beta-lactamase NDM1 (unknown origin) expressed in Escherichia coli BL21(DE3) using cefotaxime/nitrocefin as substrate by measuring substrate hydrolysis by spectrophotometric analysis
How it was run: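 His-tagged enzyme from E. coli BL21(DE3) pET-15b, affinity-purified, 1-70 nM final. Reporter substrate 120 μM cefotaxime (260 nm) or 100 μM nitrocefin (482 nm), 30 °C, 50 mM HEPES pH 7.5. Inhibitor 0.5–1,000 μM final; competitive Ki from v0/vi vs [I] slope or Dixon plot. Triplicate.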

[12] = Binding affinity to beta-lactamase VIM-2 expressed in Escherichia coli BL21(DE3) assessed as Gibbs free energy at 25 degC by isothermal titration calorimetry; how it was run: as §4
[13] = Inhibition of beta-lactamase VIM-4 (unknown origin) expressed in Escherichia coli LZ2310 assessed as potentiation of ampicillin antibacterial activity by measuring ampicillin induced diameter of inhibition zone at 40 uM incubated for 18 hrs by disk diffusion method (reference value: 6 mm); how it was run: as §3
[14] = Inhibition of beta-lactamase IMP-1 (unknown origin) expressed in Escherichia coli BL21(DE3) using imipenem as substrate by measuring substrate hydrolysis at 100 uM by spectrophotometric analysis; how it was run: as §1
[15] = Inhibition of beta-lactamase NDM1 (unknown origin) expressed in Escherichia coli BL21(DE3) using cefotaxime/nitrocefin as substrate by measuring substrate hydrolysis at 200 uM by spectrophotometric analysis
[16] = Inhibition of beta-lactamase NDM1 (unknown origin) expressed in Escherichia coli BL21(DE3) using cefotaxime/nitrocefin as substrate by measuring substrate hydrolysis at 100 uM by spectrophotometric analysis
[17] = target: Hydroxyacylglutathione hydrolase (Homo sapiens); test: Inhibition of human Glyoxalase II expressed in Escherichia coli BL21 (DE3)
[18] = Inhibition of beta-lactamase IMP-1 (unknown origin) expressed in Escherichia coli LZ2310 assessed as potentiation of ceftazidime antibacterial activity by measuring ceftazidime induced diameter of inhibition zone at 40 uM incubated for 18 hrs by disk diffusion method (reference value: 9 mm); how it was run: as §3
[19] = Inhibition of beta-lactamase VIM2 (unknown origin) expressed in Escherichia coli BL21(DE3) using imipenem as substrate by measuring substrate hydrolysis at 100 uM by spectrophotometric analysis; how it was run: as §1
[20] = Inhibition of beta-lactamase IMP-1 (unknown origin) expressed in Escherichia coli BL21(DE3) using imipenem as substrate by measuring substrate hydrolysis by spectrophotometric analysis; how it was run: as §1
[21] = Inhibition of beta-lactamase VIM2 (unknown origin) expressed in Escherichia coli BL21(DE3) using imipenem as substrate by measuring substrate hydrolysis at 200 uM by spectrophotometric analysis; how it was run: as §1
[22] = Inhibition of beta-lactamase VIM4 (unknown origin) expressed in Escherichia coli BL21(DE3) using imipenem as substrate by measuring substrate hydrolysis at 100 uM by spectrophotometric analysis; how it was run: as §1
[23] = Inhibition of beta-lactamase CphA (unknown origin) expressed in Escherichia coli BL21(DE3) using imipenem as substrate by measuring substrate hydrolysis at 100 uM by spectrophotometric analysis; how it was run: as §2
[24] = Inhibition of beta-lactamase CphA (unknown origin) expressed in Escherichia coli BL21(DE3) using imipenem as substrate by measuring substrate hydrolysis at 200 uM by spectrophotometric analysis
[25] = Inhibition of beta-lactamase L1 (unknown origin) expressed in Escherichia coli BL21(DE3) using nitrocefin as substrate by measuring substrate hydrolysis at 100 uM preincubated for 30 mins by spectrophotometric analysis; how it was run: as §5
[26] = Inhibition of beta-lactamase NDM-1 (unknown origin) expressed in Escherichia coli LZ2310 assessed as potentiation of ceftazidime antibacterial activity by measuring ceftazidime induced diameter of inhibition zone at 40 uM incubated for 18 hrs by disk diffusion method (reference value: 15 mm); how it was run: as §3

Row | Structure (SMILES) | inhibition [1] | pKi [2] | pKi [3] | inhibition zone (IZ) [4] [mm] | Ka [5] | -TdeltaS [6] [kcal/mol] | pKi [7] | deltaH [8] [kcal/mol] | pKd [9] | pKi [10] | pKi [11] | deltaG [12] [kcal/mol] | inhibition zone (IZ) [13] [mm] | inhibition [14] | inhibition [15] | inhibition [16] | pIC50 [17] | inhibition [25] [%] | other results
1 | COc1ccc(O)c(-c2n[nH]c(=S)n2/N=C/c2ccccc2C(=O)O)c1 | inactive | 4.89 | 6.15 | 14 | 2.6 10^6/M | 2.4 | 5.05 | -6.3 | 6.41 | 6.30 | 4.57 | -8.7 | 6 | inactive | – | – | – | – | –
2 | Cc1ccccc1-c1n[nH]c(=S)n1/N=C/c1ccc(O)cc1O | – | 4.21 | 5.15 | 14 | – | – | 4.51 | – | – | 6.40 | – | – | 6 | – | inactive | inactive | 4.72 | – | –
3 | Cc1ccccc1-c1n[nH]c(=S)n1/N=C/c1ccc(OCc2ccccc2)cc1 | – | 4.66 | – | – | – | – | 4.92 | – | – | 5.68 | – | – | 6 | – | inactive | inactive | 5.23 | – | inhibition zone (IZ) [18]: 9 mm; inhibition [19]: inactive; pKi [20]: 6.52; inhibition [21]: inactive
4 | Oc1ccc(/C=N/n2c(-c3ccc(Cl)cc3)n[nH]c2=S)c(O)c1 | – | – | – | – | – | – | – | – | – | – | 5.51 | – | – | 67% | – | – | – | 54 | inhibition [22]: 63%; inhibition [23]: inactive; inhibition [24]: inactive; inhibition zone (IZ) [26]: 15 mm
5 | Oc1ccc(/C=N/n2c(-c3ccccc3O)n[nH]c2=S)c(O)c1 | inactive | 5.22 | 5.70 | 14 | 3.4 10^6/M | -2.1 | – | -9.6 | 5.53 | 6.30 | – | -7.5 | 6 | inactive | inactive | inactive | – | 31 | –
6 | O=C(O)c1ccccc1/C=N/n1c(-c2cc(Cl)cc(Cl)c2)n[nH]c1=S | – | 5.40 | 5.52 | 14 | 1.2 10^6/M | 4.3 | 5.52 | -3.1 | 6.06 | 6.10 | 4.52 | -8.2 | 6 | 53% | – | – | – | – | –
